Results from ChEMBL document CHEMBL5346953, “Dual Piperidine-Based Histamine H3 and Sigma-1 Receptor Ligands in the Treatment of Nociceptive and Neuropathic Pain” (J Med Chem, 2023).
pIC50, pKi: −log10 of the molar value. Each block holds one molecule with its values, some of them ahead of it. Calls of active or inactive are those of the source.

Assays:
[1] = molecular target: T1, Histamine H3 receptor (Homo sapiens, UniProt Q9Y5N1); experiment: Inhibition of recombinant human histamine H3 receptor stably expressed in HEK293 cells assessed as increase in cAMP accumulation in presence of forskolin incubated for 30 mins by TR-FRET LANCE assay; assay type: functional, cell-based
T1 sequence (Q9Y5N1 whole entry): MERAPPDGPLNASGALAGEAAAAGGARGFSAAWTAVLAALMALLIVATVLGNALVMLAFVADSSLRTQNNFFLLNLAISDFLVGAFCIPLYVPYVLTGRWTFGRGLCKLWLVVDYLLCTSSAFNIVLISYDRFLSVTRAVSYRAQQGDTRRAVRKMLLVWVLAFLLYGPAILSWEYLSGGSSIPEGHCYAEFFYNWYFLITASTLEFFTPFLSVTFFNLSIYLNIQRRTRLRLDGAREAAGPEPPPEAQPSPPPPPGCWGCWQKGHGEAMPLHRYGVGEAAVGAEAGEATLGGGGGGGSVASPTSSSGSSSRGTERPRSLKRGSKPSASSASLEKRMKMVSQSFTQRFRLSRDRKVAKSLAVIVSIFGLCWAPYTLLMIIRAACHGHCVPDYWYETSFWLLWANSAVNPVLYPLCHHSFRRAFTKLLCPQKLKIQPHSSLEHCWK

[2] = Neurotoxicity against mouse assessed as reduction in spontaneous locomotor activity at 15 mg/kg,ip observed after 30 mins of administration; assay type: toxicity, organism-based; details: in vivo, 0.5 h
In short: (§1)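 Spontaneous locomotor activity was recorded in mice after i.p. dosing at 15 or 30 mg/kg, compared with vehicle, as a test of sedation. Analysis was one-way ANOVA. […]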

[3] = Neurotoxicity against mouse assessed as reduction in spontaneous locomotor activity at 30 mg/kg,ip observed after 30 mins of administration; assay type: toxicity, organism-based; details: in vivo, 0.5 h; in short: as §1
[4] = Neurotoxicity against mouse assessed as effect in spontaneous locomotor activity by measuring effective dose at ip administration observed after 30 mins; assay type: toxicity, organism-based; details: in vivo, 0.5 h; in short: as §1
[5] = Neurotoxicity against mouse assessed as impairment of motor coordination at 15 mg/kg,ip administration at 18 rpm by rotarod test; assay type: toxicity, organism-based; details: in vivo
In short: (§2)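 Mice received 15 mg/kg i.p. or vehicle. Motor coordination was then measured as time on the rotarod, at 18 and 24 rpm, with a maximum of 60 s.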

[6] = Neurotoxicity against mouse assessed as impairment of motor coordination at 15 mg/kg,ip administration at 24 rpm by rotarod test; assay type: toxicity, organism-based; details: in vivo; in short: as §2
[7] = test system: Mus musculus; experiment: Antinociceptive activity in Capsaicin-induced nociceptive mouse model assessed as reduction in paw licking at 10 to 30 mg/kg,ip administration followed by capsaicin treatment; assay type: functional, organism-based; details: dose 10-30 mg/kg
In short: (§3)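 Capsaicin was injected intraplantarly into mice pretreated with 10, 15 or 30 mg/kg, with 1% Tween 80 as vehicle. Licking/biting time was scored for 5 min after injection, with 8–10 mice per group, as mean ± SEM. Analysis was one-way ANOVA with Dunnett's test. ED50 was estimated from the dose–response.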

[8] = test system: Mus musculus; experiment: Antinociceptive activity in Capsaicin-induced nociceptive mouse model assessed as reduction in biting behavior at 10 to 30 mg/kg,ip administration followed by capsaicin treatment; assay type: functional, organism-based; details: dose 10-30 mg/kg; in short: as §3
[9] = test system: Mus musculus; experiment: Effect in loperamide-induced antinociception mouse assessed as increase in struggle response latency at ip administration; assay type: functional, organism-based
[10] = test system: Mus musculus; experiment: Antinociceptive activity in mouse assessed as effect on struggle response latency at 25 ug,ip administration; assay type: functional, organism-based; details: dose 25.0 µg
[11] = test system: Mus musculus; experiment: Antinociceptive activity in loperamide-induced mouse assessed as increase in struggle response latency struggle response latency at 25 ug,ip administration in presence of PRE-084; assay type: functional, organism-based; details: dose 25.0 µg
[12] = test system: Mus musculus; experiment: Antinociceptive activity in loperamide-induced mouse assessed as increase in struggle response latency struggle response latency at 25 ug,ip administration in presence of naloxone-methiodide; assay type: functional, organism-based; details: dose 25.0 µg
[13] = test system: Mus musculus; experiment: Antiallodynic activity against oxaliplatin-induced peripheral neuropathy mouse model assessed as increase in pain threshold baseline at early phase at 5 mg/kg,ip followed by oxaliplatin treatment measured after 3 hrs by von frey test; assay type: functional
In short: (§4)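 Mice with oxaliplatin-induced neuropathy were given the drug as a single dose at 5, 10 or 15 mg/kg. Tactile allodynia was measured by von Frey 3 h (early phase) and 7 days (late phase) after neuropathy induction. Thresholds are expressed relative to each group's pre-oxaliplatin baseline.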

[14] = test system: Mus musculus; experiment: Antiallodynic activity against oxaliplatin-induced peripheral neuropathy mouse model assessed as increase in pain threshold baseline at late phase at 5 mg/kg,ip followed by oxaliplatin treatment measured after 7 days by von frey test; assay type: functional; details: time 7 day; in short: as §4
[15] = test system: Mus musculus; experiment: Antiallodynic activity against oxaliplatin-induced peripheral neuropathy mouse model assessed as increase in pain threshold baseline at early phase at 10 mg/kg,ip followed by oxaliplatin treatment measured after 3 hrs by von frey test; assay type: functional; in short: as §4
[16] = test system: Mus musculus; experiment: Antiallodynic activity against oxaliplatin-induced peripheral neuropathy mouse model assessed as increase in pain threshold baseline at late phase at 10 mg/kg,ip followed by oxaliplatin treatment measured after 7 days by von frey test; assay type: functional; details: time 7 day; in short: as §4
[17] = test system: Mus musculus; experiment: Antiallodynic activity against oxaliplatin-induced peripheral neuropathy mouse model assessed as increase in pain threshold baseline at early phase at 15 mg/kg,ip followed by oxaliplatin treatment measured after 3 hrs by von frey test; assay type: functional; in short: as §4
[18] = test system: Mus musculus; experiment: Antiallodynic activity against oxaliplatin-induced peripheral neuropathy mouse model assessed as increase in pain threshold baseline at late phase at 15 mg/kg,ip followed by oxaliplatin treatment measured after 7 days by von frey test; assay type: functional; details: time 7 day; in short: as §4
[19] = test system: Mus musculus; experiment: Antiallodynic activity against oxaliplatin-induced peripheral neuropathy mouse model assessed as increase in pain threshold baseline at late phase at 5 mg/kg,ip administrated in presence of oxaliplatin measured after 7 days by von frey test; assay type: functional, organism-based; details: time 7.0 day; in short: as §4
[20] = test system: Mus musculus; experiment: Analgesic activity in CCI-induced neuropathic pain mouse model assessed as increase in mechanical paw withdrawal threshold at 5 mg/kg,ip administration measured after 30 mins by von frey test; assay type: functional, organism-based
In short: (§5)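 CCI mice tested 14 days after sciatic nerve injury. Groups received i.p. vehicle or drug at 5, 10 or 15 mg/kg. Baselines were taken before injection, with n = 7–8 per group. Read-outs were von Frey (ipsilateral and contralateral paw) at 30, 90 and 180 min, cold plate at 35, 95 and 185 min, and tail flick at 40, 100 and 190 min. Values are %MPE (mean ± SEM), analysed by one-way ANOVA with Bonferroni post hoc.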

[21] = test system: Mus musculus; experiment: Analgesic activity in CCI-induced neuropathic pain mouse model assessed as increase in mechanical paw withdrawal threshold at 10 mg/kg,ip administration measured after 30 mins by von frey test; assay type: functional, organism-based; in short: as §5
[22] = test system: Mus musculus; experiment: Analgesic activity in CCI-induced neuropathic pain mouse model assessed as increase in mechanical paw withdrawal threshold at 10 mg/kg,ip administration measured after 90 mins by von frey test; assay type: functional, organism-based; in short: as §5
[23] = test system: Mus musculus; experiment: Analgesic activity in CCI-induced neuropathic pain mouse model assessed as increase in mechanical paw withdrawal threshold at 10 mg/kg,ip administration measured after 180 mins by von frey test; assay type: functional, organism-based; in short: as §5
[24] = test system: Mus musculus; experiment: Analgesic activity in CCI-induced neuropathic pain mouse model assessed as increase in contralateral paw withdrawal threshold at 10 mg/kg,ip administration measured after 90 mins by von frey test; assay type: functional, organism-based; in short: as §5
[25] = test system: Mus musculus; experiment: Analgesic activity in CCI-induced neuropathic pain mouse model assessed as effect on tactile allodynia at 5 mg/kg,ip administration measured after 30 to 180 mins by von frey test; assay type: functional, organism-based; details: time lower 30.0 min, time upper […]; in short: as §5
[26] = test system: Mus musculus; experiment: Analgesic activity in CCI-induced neuropathic pain mouse model assessed as effect on tactile allodynia at 10 mg/kg,ip administration measured after 30 to 180 mins by von frey test; assay type: functional, organism-based; details: time lower 30.0 min, time upper […]; in short: as §5
[27] = test system: Mus musculus; experiment: Analgesic activity in CCI-induced neuropathic pain mouse model assessed as effect on withdrawal threshold at 15 mg/kg,ip administration measured after 90 mins by von frey test; assay type: functional, organism-based; in short: as §5
[28] = test system: Mus musculus; experiment: Analgesic activity in CCI-induced neuropathic pain mouse model assessed as effect on withdrawal threshold at 15 mg/kg,ip administration measured after 30 mins by von frey test; assay type: functional, organism-based; in short: as §5
[29] = test system: Mus musculus; experiment: Analgesic activity in CCI-induced neuropathic pain mouse model assessed as effect on withdrawal threshold at 15 mg/kg,ip administration measured after 180 mins by von frey test; assay type: functional, organism-based; in short: as §5
[30] = test system: Mus musculus; experiment: Analgesic activity in CCI-induced neuropathic pain mouse model assessed as effect on thermal stimuli at 5 to 15 mg/kg,ip administration measured after 35 mins by cold plate test; assay type: functional, organism-based; details: dose 5-15 mg/kg; in short: as §5
[31] = test system: Mus musculus; experiment: Anti-hyperalgesic activity in CCI-induced neuropathic pain mouse model assessed as effect on thermal stimuli at 5 to 15 mg/kg,ip administration measured after 95 mins by cold plate test; assay type: functional, organism-based; details: dose 5-15 mg/kg; in short: as §5
[32] = test system: Mus musculus; experiment: Analgesic activity in CCI-induced neuropathic pain mouse model assessed as effect on thermal stimuli at 5 mg/kg,ip administration measured after 185 mins by cold plate test; assay type: functional, organism-based; in short: as §5
[33] = test system: Mus musculus; experiment: Analgesic activity in CCI-induced neuropathic pain mouse model assessed as effect on thermal stimuli at 10 mg/kg,ip administration measured after 185 mins by cold plate test; assay type: functional, organism-based; in short: as §5
[34] = test system: Mus musculus; experiment: Analgesic activity in CCI-induced neuropathic pain mouse model assessed as effect on spinal response at 5 mg/kg,ip administration measured after 40 mins by tail flick test; assay type: functional, organism-based; in short: as §5
[35] = test system: Mus musculus; experiment: Analgesic activity in CCI-induced neuropathic pain mouse model assessed as effect on spinal response at 10 mg/kg,ip administration measured after 40 mins by tail flick test; assay type: functional, organism-based; in short: as §5
[36] = test system: Mus musculus; experiment: Analgesic activity in CCI-induced neuropathic pain mouse model assessed as effect on spinal response at 10 mg/kg,ip administration measured after 100 mins by tail flick test; assay type: functional, organism-based; in short: as §5
[37] = test system: Mus musculus; experiment: Analgesic activity in CCI-induced neuropathic pain mouse model assessed as effect on spinal response at 10 mg/kg,ip administration measured after 190 mins by tail flick test; assay type: functional, organism-based; in short: as §5
[38] = Neurotoxicity against mouse assessed as sedative effect at 15 mg/kg,ip observed after 30 mins of administration; assay type: toxicity, organism-based; details: in vivo, 0.5 h; in short: as §1
[39] = molecular target: Sigma non-opioid intracellular receptor 1 (Cavia porcellus, UniProt Q60492); experiment: Displacement of [3H](+)-pentazocine from sigma 1 receptor in guinea pig brain membrane assessed as inhibition constant by liquid scintillation counter analysis; assay type: cell membranes
Sequence of Sigma non-opioid intracellular receptor 1 (Q60492 whole entry): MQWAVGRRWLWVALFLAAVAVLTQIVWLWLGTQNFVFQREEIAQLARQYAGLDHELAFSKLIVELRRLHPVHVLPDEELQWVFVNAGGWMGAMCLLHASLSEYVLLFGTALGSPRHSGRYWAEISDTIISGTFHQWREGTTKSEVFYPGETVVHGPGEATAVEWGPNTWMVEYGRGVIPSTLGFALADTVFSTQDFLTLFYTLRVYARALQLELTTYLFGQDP

[40] = test system: Mus musculus; experiment: Antinociceptive activity in mouse assessed as effect on struggle response latency at 100 ug,ip administration; assay type: functional, organism-based; details: dose 100.0 µg
[41] = test system: Mus musculus; experiment: Antinociceptive activity in loperamide-induced mouse assessed as increase in struggle response latency struggle response latency at 100 ug,ip administration in presence of PRE-084; assay type: functional, organism-based; details: dose 100.0 µg
[42] = test system: Mus musculus; experiment: Antinociceptive activity in loperamide-induced mouse assessed as increase in struggle response latency struggle response latency at 100 ug,ip administration in presence of naloxone-methiodide; assay type: functional, organism-based; details: dose 100.0 µg
[43] = Neurotoxicity against mouse assessed as decrease in time spent on rod at 15 mg/kg,ip administration at 18 rpm by rotarod test; assay type: toxicity, organism-based; details: in vivo; in short: as §2
[44] = Neurotoxicity against mouse assessed as decrease in time spent on rod at 15 mg/kg,ip administration at 24 rpm by rotarod test; assay type: toxicity, organism-based; details: in vivo; in short: as §2
[45] = molecular target: T1, Histamine H3 receptor; experiment: Displacement of [3H]Nalpha-methylhistamine from recombinant human histamine H3 receptor stably expressed in HEK293 cells assessed as inhibition constant by competitive binding based radioligand depletion assay; assay type: cell-based

Compound: Cc1cc(OCCN2CCOCC2)nn1-c1ccc2ccccc2c1
Activity [9]: Dose-Dependent Effect
Activity [40]: inactive
Activity [41]: inactive
Activity [42]: inactive

Compound: c1ccc(Nc2ccc(OCCCN3CCCCC3)cc2)cc1
pIC50 [1]: 7.08
Activity [38]: Toxic
Activity [43]: Toxic
Activity [44]: Toxic

Compound: c1ccc(Cc2ccc(OCCCN3CCCCC3)cc2)cc1
pKi [45]: 7.56

Second part, led by results:

pIC50 [1]: 6.67
Compound: N#Cc1ccc(-c2ccc(OCCCN3CCC(c4ccncc4)CC3)cc2)cc1
Activity [2]: Toxic
Activity [3]: Toxic
ED50 [4]: 21.97 mg/kg
Activity [5]: Toxic
Activity [6]: Toxic
Activity [7]: Active
Activity [8]: Active
Activity [9]: Dose-Dependent Effect
Activity [10]: inactive
Activity [11]: inactive
Activity [12]: inactive
Activity [13]: 63.5%
Activity [14]: 77.7%
Activity [15]: 50.4%
Activity [16]: 67.6%
Activity [17]: 66.6%
Activity [18]: 69.3%
Activity [19]: inactive
Activity [20]: Active
Activity [21]: Active
Activity [22]: Active
Activity [23]: Active
Activity [24]: Active
Activity [25]: inactive
Activity [26]: inactive
Activity [27]: Active
Activity [28]: inactive
Activity [29]: inactive
Activity [30]: Active
Activity [31]: Active
Activity [32]: Active
Activity [33]: Active
Activity [34]: Active
Activity [35]: Active
Activity [36]: Active
Activity [37]: Active

pIC50 [1]: 7.08
Compound: c1ccc(-c2ccc(OCCCN3CCCCCC3)cc2)cc1
Activity [38]: Toxic
Activity [5]: Toxic
Activity [6]: Toxic

pKi [39]: 5.93
Compound: c1cc(OCCCN2CCCCC2)ccc1CN1CCCCC1 [JNJ-5207852]

pKi [45]: 8.21
Compound: N#Cc1ccc(-c2ccc(OCCCN3CCCCC3)cc2)cc1
